The values below come from ChEMBL document CHEMBL3085774, “Design of novel potent inhibitors of human uridine phosphorylase-1: synthesis, inhibition studies, thermodynamics, and in vitro influence on 5-fluorouracil cytotoxicity” (J Med Chem, 2013).

SMILES strings stand for the structures. Calls of active or inactive are those of the source. The calls are words filed in the database; no cut-off is given here. Where only a bound is given, the exact number is not on record here.

The target in series [1] is T1, Uridine phosphorylase 1 (Homo sapiens, UniProt Q16831). Put plainly: Inhibition of human recombinant UP1 expressed in Escherichia coli Rosetta (DE3) using URD and inorganic phosphate as substrate at 1 uM after 60 seconds by spectrophotometric analysis relative to control. The method, boiled down:
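Assay mix: 100 mM Tris pH 7.4, 100 nM recombinant hUP1, uridine 50 μM and Pi 2 mM (their Km values), inhibitor 1 μM final. Run 60 s at 37 °C under initial-rate conditions, following A280 decrease as uridine converts to uracil. Percent inhibition relative to uninhibited activity; DMSO control at up to 1% final.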
Target sequence in this assay (Q16831 whole entry, looked up): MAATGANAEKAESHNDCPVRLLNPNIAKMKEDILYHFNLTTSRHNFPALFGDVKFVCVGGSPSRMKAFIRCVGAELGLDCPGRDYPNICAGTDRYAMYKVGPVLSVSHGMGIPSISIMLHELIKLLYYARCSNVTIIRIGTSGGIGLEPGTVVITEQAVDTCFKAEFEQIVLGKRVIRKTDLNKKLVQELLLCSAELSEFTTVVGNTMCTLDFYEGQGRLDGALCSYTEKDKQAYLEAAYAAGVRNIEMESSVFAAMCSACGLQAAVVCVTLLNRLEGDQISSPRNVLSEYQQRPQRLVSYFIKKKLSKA

Series [2] is described as follows: Inhibition of mouse UPase by Dixon plot analysis.
Series [3] deals with HT-29. The series is described as follows: Potentiation of 5-FU-induced cytotoxicity against human HT-29 cells assessed as reduction in compound IC50 at 30 uM after 72 hrs by MTT assay relative to control. It is filed as functional. The method in brief:
(§1)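 5-FU concentration–response over 72 h (HaCat 0.25–20 μM; HT-29 0.25–50 μM; SW-620 0.5–150 μM), with or without 30 μM inhibitor. Seeding and adhesion as for the viability assay. MTT read-out at 495 nm; 5-FU IC50 from semilog curves by nonlinear regression. Three independent experiments in quadruplicate; one-way ANOVA with Bonferroni test.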

Series [4] has as its system HaCaT. Put plainly: Effect on 5-FU-induced cytotoxicity against human HaCaT cells at 30 uM after 72 hrs by MTT assay. Type of series: cell-based. The method, boiled down:
as §1

The target in series [5] is T1, Uridine phosphorylase 1. The series is described as follows: Binding affinity to human recombinant UP1 expressed in Escherichia coli Rosetta (DE3) by isothermal titration calorimetric analysis. The method in brief:
(§2)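 ITC at 310.15 K (37 °C): 56 μM hUP1 in 50 mM Tris HCl pH 7.4, alone or as binary complex with 10 mM Pi or R1P (50–200 μM, final). One 0.5 μL injection (discarded), then 26 injections of 1.5 μL ligand. Dilution heats subtracted. Fit to one-set-of-sites model for ΔH°, Keq and n; ΔG° and ΔS° calculated.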
Target sequence in this assay (Q16831 whole entry): as the sequence (Q16831 whole entry, looked up) above

In series [6] the target is T1, Uridine phosphorylase 1. Put plainly: Non-competitive inhibition of human recombinant UP1 expressed in Escherichia coli Rosetta (DE3) using inorganic phosphate as substrate assessed as equilibrium dissociation constant for enzyme-substrate-inhibitor complex by Lineweaver-Burk plot analysis. The method, boiled down:
(§3)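 Pi varied 0.1–12 mM with uridine fixed at 50 μM. Four inhibitor levels (0.1–5 μM), 100 nM enzyme, 100 mM Tris pH 7.4, 37 °C. Initial rates read as decreasing A280. Kis from slopes and Kii from intercepts of Lineweaver–Burk plots; inhibition mode from line patterns. Duplicates.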
Target sequence in this assay (Q16831 whole entry, looked up): as above

Series [7] has as its target T1, Uridine phosphorylase 1. Put plainly: Non-competitive inhibition of human recombinant UP1 expressed in Escherichia coli Rosetta (DE3) using inorganic phosphate as substrate assessed as equilibrium dissociation constant for enzyme-inhibitor complex by Lineweaver-Burk plot analysis. The method in brief: as §3
Target sequence in this assay (Q16831 whole entry, looked up): as above
In series [8] the target is T1, Uridine phosphorylase 1. Put plainly: Competitive inhibition of human recombinant UP1 expressed in Escherichia coli Rosetta (DE3) using URD as substrate by Lineweaver-Burk plot analysis. The method, boiled down:
(§4)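 Uridine varied 20–600 μM with Pi fixed at 2 mM. Four inhibitor levels from 0.1 to 5 μM, 100 nM hUP1, 100 mM Tris pH 7.4, 37 °C. Uracil formation followed as the fall in A280 under initial-rate conditions. Kis from slopes and Kii from intercepts of Lineweaver–Burk plots; mode taken from line patterns. Duplicate measurements.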
Target sequence in this assay (Q16831 whole entry, looked up): as above

The target of another series is T2, Thymidine phosphorylase (Homo sapiens, UniProt P19971).
T2 sequence (P19971 whole entry): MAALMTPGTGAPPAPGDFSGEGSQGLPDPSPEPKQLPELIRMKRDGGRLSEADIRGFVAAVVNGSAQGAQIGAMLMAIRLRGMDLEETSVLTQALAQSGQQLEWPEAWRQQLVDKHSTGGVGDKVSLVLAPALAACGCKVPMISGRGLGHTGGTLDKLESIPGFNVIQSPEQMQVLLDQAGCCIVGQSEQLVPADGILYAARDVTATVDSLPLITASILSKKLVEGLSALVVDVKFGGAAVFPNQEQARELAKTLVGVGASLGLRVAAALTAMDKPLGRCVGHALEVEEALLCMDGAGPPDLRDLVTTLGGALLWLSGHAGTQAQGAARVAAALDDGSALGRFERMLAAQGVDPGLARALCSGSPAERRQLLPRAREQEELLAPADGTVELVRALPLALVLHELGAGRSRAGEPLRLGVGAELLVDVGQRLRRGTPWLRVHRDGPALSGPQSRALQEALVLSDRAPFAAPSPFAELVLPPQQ
Put plainly: Inhibition of human thymidine phosphorylase.

In series [9] the target is T1, Uridine phosphorylase 1. Put plainly: Non-competitive inhibition of human recombinant UP1 expressed in Escherichia coli Rosetta (DE3) using URD as substrate assessed as equilibrium dissociation constant for enzyme-substrate-inhibitor complex by Lineweaver-Burk plot analysis. The method, boiled down: as §4
Target sequence in this assay (Q16831 whole entry, looked up): as the sequence (Q16831 whole entry, looked up) above
Series [10] has as its target T1, Uridine phosphorylase 1. The series is described as follows: Time dependent inhibition of human recombinant UP1 expressed in Escherichia coli Rosetta (DE3) using URD and inorganic phosphate as substrate at 1 uM by spectrophotometric analysis. The method, boiled down:
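Enzyme (100 nM) preincubated with 1 μM inhibitor (final), then added to the standard reaction mix (Tris pH 7.4, 50 μM uridine, 2 mM Pi, 37 °C) at times up to 30 min. Change in initial velocity followed by A280 and percent inhibition calculated.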
Target sequence in this assay (Q16831 whole entry, looked up): as the sequence (Q16831 whole entry, looked up) above

The target in series [11] is T1, Uridine phosphorylase 1. Put plainly: Non-competitive inhibition of human recombinant UP1 expressed in Escherichia coli Rosetta (DE3) using URD as substrate assessed as equilibrium dissociation constant for enzyme-inhibitor complex by Lineweaver-Burk plot analysis. The method in brief:
as §4

Series [12] concerns the target T1, Uridine phosphorylase 1. The series is described as follows: Uncompetitive inhibition of human recombinant UP1 expressed in Escherichia coli Rosetta (DE3) using inorganic phosphate as substrate by Lineweaver-Burk plot analysis. The method in brief: as §3
Series [13] has as its system SW-620. Put plainly: Potentiation of 5-FU-induced cytotoxicity against human SW620 cells assessed as reduction in compound IC50 at 30 uM after 72 hrs by MTT assay relative to control. Type of series: functional. The method, boiled down: as §1
Series [14] relates to SW-620. The series is described as follows: Cytotoxicity against human SW620 cells at 1 to 100 uM after 72 hrs by MTT assay. Type of series: functional, cell-based. The method in brief:
(§5)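 Cells seeded at 7 × 10³ per well, allowed to adhere 48 h (HaCat) or 24 h (HT-29, SW-620). Exposed 72 h to 1–100 μM compound, 37 °C, 5% CO2. MTT 10% (v/v) for 3 h; formazan dissolved in DMSO and read at 495 nm. Viability relative to untreated cells; controls of medium and 1% DMSO. Mean ± SEM of three experiments in quadruplicate.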

For series [15], the system named is HT-29. The series is described as follows: Cytotoxicity against human HT-29 cells at 1 to 100 uM after 72 hrs by MTT assay. Type of series: functional, cell-based. The method, boiled down:
as §5

Series [16] deals with HaCaT. The series is described as follows: Cytotoxicity against human HaCaT cells at 1 to 100 uM after 72 hrs by MTT assay. Type of series: cell-based. The method, boiled down: as §5
The test system of series [17] is HT-29. Put plainly: Protection against 5-FU-induced cytotoxicity against human HT-29 cells assessed as increase in compound IC50 at 30 uM after 72 hrs by MTT assay relative to control.
The nature of series [18]: Half life in mouse plasma. Type of series: ADME, cell-free.
For series [19], the target named is T1, Uridine phosphorylase 1. Put plainly: Induction of uridine phosphorylase-mediated drug metabolism in human liver.
Series [20] has as its target T1, Uridine phosphorylase 1. Put plainly: Binding affinity to human recombinant UP1-R1P binary complex expressed in Escherichia coli Rosetta (DE3) at 50 uM R1P by isothermal titration calorimetric analysis. The method in brief: as §2
Target sequence in this assay (Q16831 whole entry): as the sequence (Q16831 whole entry, looked up) above

Turning to `CC(C)c1cc(O)[nH]c(=O)c1C#N`, the inhibition at Uridine phosphorylase 1 [1] came to 31%.

With `O=c1[nH]c(=O)n(COCCO)cc1Cc1ccccc1`, in [2], the Ki stood at 0.1 µM. The outcome in the series with HT-29 [3] was inactive. In addition, in the series with HaCaT [4], the Activity entry is given as “Non-toxic”. Besides, the Kd on Uridine phosphorylase 1 [5] worked out at 1.2 µM. Besides, the Kii at Uridine phosphorylase 1 [6] amounted to 317 nM. Also, the Kis at Uridine phosphorylase 1 [7] amounted to 547 nM; on Uridine phosphorylase 1 [8], 130 nM.

`N#Cc1ccc(O)[nH]c1=O` registered a concentration for half-maximal inhibition (IC50) on Thymidine phosphorylase of over 100 µM. The Kii was found to be 666 nM on Uridine phosphorylase 1 [6] and 2550 nM at Uridine phosphorylase 1 [9]. Besides, the results for the Kis at Uridine phosphorylase 1 [7] and at Uridine phosphorylase 1 [11] were 565 nM and 2610 nM, respectively. In addition, the inhibition entry at Uridine phosphorylase 1 [10] is “inactive”. On Uridine phosphorylase 1 [1], the inhibition was 67%.

Take `Cc1cc(O)[nH]c(=O)c1`: on Uridine phosphorylase 1 [1], the inhibition stood at 16%.

`Cc1c(CNCC(O)CO)c(O)[nH]c(=O)c1C#N` (stereo not given) displayed an IC50 at Thymidine phosphorylase of over 100 µM. Further, the Kii on Uridine phosphorylase 1 [12] is 182 nM. For the same molecule, the Kis at Uridine phosphorylase 1 [8] is 109 nM. In addition, at Uridine phosphorylase 1 [10], the inhibition result is “inactive”. For the same molecule, the inhibition at Uridine phosphorylase 1 [1] came to 78%.

On to `Cc1c(CNCCO)c(O)[nH]c(=O)c1C#N`, for which the “fold change (FC)” value in the series with SW-620 [13] turned out to be 6; in the series on HT-29 [17], 9. Besides, the Activity entry with HaCaT [4] and with HaCaT [16] was “Non-toxic” in each case. Further, the result with SW-620 [14] and in the series on HT-29 [15] was inactive. This molecule also displayed an IC50 against Thymidine phosphorylase of over 100 µM. For the same molecule, the Kii at Uridine phosphorylase 1 [12] came to 127 nM. The Kis on Uridine phosphorylase 1 [8] was determined as 68 nM. Also, at Uridine phosphorylase 1 [10], the inhibition result was “inactive”. For the same molecule, the inhibition on Uridine phosphorylase 1 [1] is 80%.

`Cc1ccc(O)[nH]c1=O`: the inhibition at Uridine phosphorylase 1 [1] came out at 12%.

In series [18], `O=c1ccn([C@@H]2O[C@H](CO)[C@@H](O)[C@H]2O)c(=O)[nH]1` [URIDINE] showed a half-life of 2 min. The same molecule came in with a metabolised at Uridine phosphorylase 1 [19] of over 80%.

For `Cc1c(CN2CCOCC2)c(O)[nH]c(=O)c1C#N`, the inhibition on Uridine phosphorylase 1 [1] turned out to be 51%.

Consider `Cc1cc(O)[nH]c(=O)c1C#N`, for which the “fold change (FC)” value with SW-620 [13] is on record as 12. In addition, the outcome with HT-29 [3], in the series with SW-620 [14] and in the series with HT-29 [15] was inactive. In addition, the Activity entry with HaCaT [4] and with HaCaT [16] was “Non-toxic” each time. On Thymidine phosphorylase, this molecule yielded an IC50 of over 100 µM. Also, the Kii was found to be 332 nM on Uridine phosphorylase 1 [12] and 635 nM on Uridine phosphorylase 1 [9]. Moreover, the inhibition result at Uridine phosphorylase 1 [10] was “inactive”. Further, the inhibition at Uridine phosphorylase 1 [1] amounted to 70%. Besides, the Kis at Uridine phosphorylase 1 [11] was 375 nM.

Take `O=c1cccc(O)[nH]1`: the inhibition on Uridine phosphorylase 1 [1] worked out at 38%.

As to `Cc1c(-c2ccccc2)c(O)[nH]c(=O)c1C#N`, the inhibition at Uridine phosphorylase 1 [1] is 12%.

For `Cc1c(CN(C)C)c(O)[nH]c(=O)c1C#N`, at Thymidine phosphorylase, the IC50 is over 100 µM. Further, the Kii at Uridine phosphorylase 1 [12] was found to be 107 nM. The Kis on Uridine phosphorylase 1 [8] worked out at 99 nM. For the same molecule, the inhibition entry on Uridine phosphorylase 1 [10] is “inactive”. The inhibition on Uridine phosphorylase 1 [1] stood at 81%.

Consider `Cc1c(Cc2ccccc2)c(O)[nH]c(=O)c1C#N`, for which the inhibition on Uridine phosphorylase 1 [1] was 43%.

As for `CCCc1cc(O)[nH]c(=O)c1C#N`, the inhibition on Uridine phosphorylase 1 [1] amounted to 16%.

For `N#Cc1c(Cc2ccccc2)cc(O)[nH]c1=O`, on Uridine phosphorylase 1 [1], the inhibition worked out at 2%.

On to `Cc1c(CNC(CO)CO)c(O)[nH]c(=O)c1C#N`, for which the Kd on Uridine phosphorylase 1 [20] turned out to be 7 µM. The same molecule had an IC50 on Thymidine phosphorylase of over 100 µM. Further, on Uridine phosphorylase 1 [12], the Kii was found to be 98 nM. For the same molecule, the Kis on Uridine phosphorylase 1 [8] amounted to 94 nM. On Uridine phosphorylase 1 [10], the inhibition entry is “inactive”. The inhibition on Uridine phosphorylase 1 [1] is 82%.

Consider `CCc1cc(O)[nH]c(=O)c1C#N`, for which the inhibition on Uridine phosphorylase 1 [1] is 25%.

For the molecule `N#Cc1c(-c2ccccc2)cc(O)[nH]c1=O`, the inhibition at Uridine phosphorylase 1 [1] amounted to 42%.

Consider `Cc1cc(O)[nH]c(=O)c1C`, for which, at Uridine phosphorylase 1 [1], the inhibition was 9.5%.

Turning to `O=c1[nH]cc(CNCCO)c(=O)[nH]1`, the inhibition at Uridine phosphorylase 1 [1] is 2%.

In the case of `CCN(CC)Cc1c(O)[nH]c(=O)c(C#N)c1C`, on Uridine phosphorylase 1 [1], the inhibition came out at 25%.

For the molecule `Cc1c(CN2CCCCC2)c(O)[nH]c(=O)c1C#N`, the inhibition on Uridine phosphorylase 1 [1] stood at 49%.
